Fh CTSL1 inh: Fasciola hepatica cathepsin L1 inhibitors, primary screen, counter-screen for PFM18AAP inhibitor project, biochemical, QFRET, fluorogenic peptide substrate; recombinant F. hepatica cathepsin L1, Z-Leu-Arg-MCA fluorescence; inhibition, % at 5.96 µM; hit rate 0.49% among 300,000; AID 1906, 2009;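 active = inhibition above the mean of all tested compounds plus 3 SD, set per screening campaign, cut at about 17% in these data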;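 also: 0% = plate median of test compound wells and 100% = 1 µM Z-Phe-Ala-diazomethylketone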
PP1 counter: PP1-alpha phosphatase inhibitors, primary screen, counter-screen for PP5 inhibitor project, biochemical, fluorescence, OMFP substrate, single point; Serine/threonine-protein phosphatase PP1-alpha catalytic subunit (Homo sapiens), P62136; purified PP1alpha; inhibition, % at 6.7 µM; hit rate 0.9% among 320,000; AID 2235, 2010;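 active = inhibition above the mean inhibition of all tested compounds plus 3 SD, computed separately for each screening campaign, cut at about 15% in these data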
NadD block: inhibitors of S. aureus NadD, primary screen, biochemical, colorimetric, uHTS; AID 602399, 2012; hit rate 0.78% among 360,000; purified NadD enzyme, colorimetric absorbance read-out; Nicotinate-nucleotide adenylyltransferase NadD (Staphylococcus aureus N315); inhibition, % at 20 µM; in the data active = inhibition above about 26%
HCV core dimer: inhibitors of HCV core protein dimerization, primary screen, biochemical, TR-FRET, high-throughput | TR-FRET GST/Flag-core106 dimerization, 1536-well | hit rate 0.33% among 300,000 | inhibition, % at 5 µM;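 active = inhibition above the mean of all tested compounds plus 3 SD, set per screening campaign, cut at about 45% in these data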
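Material: Tagged HCV core106 pair (GST and Flag) | Amount: GST-core106 13.5 nM, Flag-core106 17 nM | Medium: KF-containing HEPES buffer, pH 7.45, DTT, CHAPS, BSA | Reagent: Eu donor and XL665 acceptor anti-tag antibodies | Schedule: 4 h at 22.5 °C | Technique: Time-resolved FRET, ex 340 nm, em 617 and 671 nm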
Myeloid diff MLP: induction of myeloid progenitor differentiation, primary screen, cell-based, flow cytometry, MLPCN library; ER-HoxA9 myeloid progenitors, lysozyme-GFP differentiation; calls only at 10 µM; hit rate 1% among 360,000;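 active = normalized GFP-positive differentiation at or above the plate's own cutoff, the solvent-only control mean plus 3 SD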;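 also: cells exposed to compound for four days before flow analysis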
PP5 primary: PP5 phosphatase inhibitors, primary screen, biochemical, fluorescence | Serine/threonine-protein phosphatase 5 (Homo sapiens), P53041 | purified PP5c, OMFP substrate fluorescence | inhibition, % at 6.7 µM | hit rate 0.18% among 320,000 | AID 1987, 2009;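 active = inhibition above the campaign's mean inhibition across all tested compounds plus 3 SD, cut at about 9.5% in these data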;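 also: 0% = DMSO only and 100% = 100 µM cantharidin control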
Target sequence (P53041 whole entry, looked up): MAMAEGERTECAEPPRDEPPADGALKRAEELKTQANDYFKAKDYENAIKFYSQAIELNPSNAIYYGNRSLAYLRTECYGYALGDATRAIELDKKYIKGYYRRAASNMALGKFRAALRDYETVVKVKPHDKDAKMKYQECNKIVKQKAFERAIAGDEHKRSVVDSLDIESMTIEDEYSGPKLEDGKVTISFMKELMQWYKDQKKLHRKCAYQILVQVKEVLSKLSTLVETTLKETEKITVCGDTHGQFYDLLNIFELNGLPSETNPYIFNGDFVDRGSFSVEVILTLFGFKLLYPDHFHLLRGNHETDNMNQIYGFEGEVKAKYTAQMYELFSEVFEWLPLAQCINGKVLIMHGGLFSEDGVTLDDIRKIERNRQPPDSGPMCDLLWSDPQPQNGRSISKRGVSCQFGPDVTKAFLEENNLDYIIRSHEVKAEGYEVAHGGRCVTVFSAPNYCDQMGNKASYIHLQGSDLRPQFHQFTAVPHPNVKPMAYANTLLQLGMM
The depositor's hits bear a star; i = inactive; / = not tested or not shown; + = active, no number; ! = not active in a repeat. Rows were chosen to be rich in hits. Some 3.1% of all compounds tested hit in one or more screens of this group.

SMILES | Fh CTSL1 inh | PP1 counter | NadD block | HCV core dimer | Myeloid diff MLP | PP5 primary
COC(=O)c1ccc(NC(=O)C(=O)NCC2CCCO2)cc1 (centres undefined) | 17* | -6 | -7 | -14 | i | 1
Cc1noc(C)c1NC(=O)N(C)C[C@@H]1Oc2ncc(Br)cc2C(=O)N([C@@H](C)CO)C[C@@H]1C | / | / | 3 | / | i | /
Cc1ccc(S(=O)(=O)Nc2ccccc2NS(=O)(=O)c2ccc(C)cc2)cc1 | / | / | 7 | / | i | /
COc1ccc(C(=O)Nc2cccc(C(=O)Nc3cc(C)ccn3)c2)cc1 | / | / | -3 | / | i | /
CC1(C)CC(N2CCN(CCO)CC2)=CC(=S)N1 | 7 | -4 | -6 | -5 | + | 4
Cn1c(=O)c2c(nc(Cl)n2CCOc2ccccc2)n(C)c1=O | 0 | 16* | -4 | -7 | i | -1
COc1ccc(N2CCN(S(=O)(=O)c3cnc[nH]3)CC2)cc1 | 17* | 2 | -5 | -1 | i | 2
C[C@@H]1CN([C@H](C)CO)C(=O)c2c(c3ccccc3n2C)-c2ccccc2CO[C@H]1CN(C)C(=O)CCC(F)(F)F | / | / | 4 | / | i | /
O=C(O)CCC(=O)OCCCc1cc2ccccc2c(=O)o1 | / | / | -1 | / | i | /
C=C1C(=O)C=C2CN(C(=O)c3ccccc3)[C@@](Cc3ccc(F)cc3)(C(=O)OC)[C@@H]12 | -4 | 3 | 8 | 13 | + | 2
NNC(=O)c1oc2nc(-c3ccc(Cl)cc3)cc(-c3ccccc3)c2c1N | / | / | 29 | / | + | /
N#C/C(=C/C=C/c1ccccc1)C(=O)Nc1ccccc1 | -2 | -4 | 23 | 5 | + | 0
O=C(Nc1cc(Cl)ccc1-n1cncn1)c1ccco1 | -8 | -1 | -6 | -1 | i | 1
COc1ccc(C2=NN(C(=S)Nc3ccccc3)C(c3ccccc3)C2)cc1 (centres undefined) | 1 | 3 | 11 | -31 | i | 3
CCOC(=O)C1C(=O)NC(c2ccccc2)=NC1c1cccc(Br)c1 (centres undefined) | 22* | 2 | -5 | 3 | i | 2
CC(C)c1ccc2[nH]c(O)c(N=NC(=O)c3cccc(S(=O)(=O)Nc4cccc(Cl)c4)c3)c2c1 | 0 | -1 | 35* | 9 | i | 1
CCOc1ccc(/C=C/c2c([N+](=O)[O-])c(=O)n(C)c(=O)n2C)cc1 | 1 | 2 | 1 | 11 | i | -1
CN(C)S(=O)(=O)c1ccc(S(=O)(=O)N(Cc2ccco2)Cc2ccccc2Cl)cc1 | 36* | -3 | 5 | -4 | i | 2
CCC(C)[C@H](NC(=O)[C@@H]1CSC2c3ccccc3C(=O)N21)C(=O)NC1CCCC1 (some centres undefined) | 12 | 1 | -6 | 8 | i | 1
N#CCSc1ccccc1NC(=O)COC(=O)Cc1c[nH]c2ccccc12 | / | -4 | 1 | / | + | 2
COc1cccc(OC)c1NC(=O)Cn1nc(C)c2ccccc2c1=O | 0 | -3 | -4 | -6 | i | 3
CCN(CC)c1ccc2cc(-c3nnc(-c4ccncc4)o3)c(=O)oc2c1 | / | / | 12 | / | + | /
Cc1cccc(N(Cc2ccccc2)C(=O)CSC(C)C(=O)Nc2cc(C)on2)c1 (centres undefined) | 6 | 0 | -6 | 2 | i | 0
Cc1ccc(/C(N)=N/OC(=O)c2ccc(Cl)cc2Cl)cc1 | -2 | -1 | 3 | 1 | + | 3
O=C(Nc1ccc(S(=O)(=O)N2CCCCC2)cc1)c1ccc(Cl)nc1 | / | / | -6 | / | i | /
SMILES | Fh CTSL1 inh | PP1 counter | NadD block | HCV core dimer | Myeloid diff MLP | PP5 primary
C/C(=N/Nc1nc(C)c(C)s1)c1cccc([N+](=O)[O-])c1 | 90* | 0 | 7 | 9 | i | 0
Fc1cccc(Cc2c(-c3cccc(Cl)c3)nc3c(Cl)cc(C(F)(F)F)cn23)c1 | / | / | 3 | / | i | /
O=C(CCCN1C(=O)/C(=C/c2ccccc2Cl)SC1=S)NNC(=O)c1ccccc1Cl | 0 | 17* | 4 | 6 | i | 4
CN(c1ccc(C(=O)Nc2ccc3c(c2)OCCO3)cc1)S(C)(=O)=O | -4 | 0 | -4 | -1 | + | 1
CCN(CC)c1ccc2c(-c3ccc(S(=O)(=O)O)cc3S(=O)(=O)[O-])c3ccc(=[N+](CC)CC)cc-3oc2c1 | 6 | -23 | 5 | 68* | i | -15
Cc1cc(C)c(NC(=O)c2ccccc2CCc2ccccc2)c(C)c1 | 17* | -1 | -3 | 5 | i | 2
Cc1nnc(NC(=O)c2ccc(S(=O)(=O)N3CCCCCC3)cc2)o1 | -2 | 17* | 6 | -1 | i | 1
CC(C)C(=O)N1CCN(c2ccccc2NC(=O)c2cccc3ccccc23)CC1 | 4 | 2 | -2 | 13 | i | 2
O=C(CN1C(=O)c2ccccc2C1=O)Nc1sc2c(c1C(=O)NCc1ccco1)CCCC2 | 2 | 7 | 6 | 64* | i | 5
CCOc1cccc(N2C(=O)CC(N(CCc3ccc(OC)c(OC)c3)C(=O)CC)C2=O)c1 (centres undefined) | -1 | 1 | 7 | 2 | i | 4
Cc1ccc(Nc2nc(Cl)c(C=O)s2)cc1Cl | -2 | 3 | -8 | 17 | + | 0
CN(C)c1ncc(C2=C(Cl)C(=O)C(N3CCCC3)=C(Cl)C2=O)s1 | 2 | 17* | 25 | 84* | i | 9
Cc1c(OCC(=O)N(C)c2ccccc2)ccc2c3c(c(=O)oc12)CCC3 | 2 | -1 | 3 | 6 | i | 2
CC[C@]12c3[nH]c4cc(-c5ccco5)ccc4c3CCN1C(=O)[C@@H](CC(=O)NCCCn1ccnc1)C[C@@H]2C(=O)N1CCN(C(=O)C2CC2)CC1 | / | / | 17 | / | + | /
CCOC(=O)c1sc(=NC(=O)c2c(F)cccc2F)n(C)c1C | 18* | -1 | -3 | 2 | i | 1
COc1ccc(NC(=O)C2CCN(S(=O)(=O)c3cccs3)CC2)cc1OC | / | -2 | -1 | / | i | 0
